Source: ChEMBL document CHEMBL3739391, “Development of a potent and selective cell penetrant Legumain inhibitor” (Bioorg Med Chem Lett, 2015)
The source made the active and inactive calls. The rule behind the calls is not given here.

Tests used:
[1] = target: T1, Legumain (Homo sapiens, UniProt Q99538); assay: Inhibition of recombinant human legumain using Z-Ala-Ala-Asn-MCA substrate measured every 2 mins for 60 mins by microplate reader analysis
T1 sequence (Q99538 whole entry): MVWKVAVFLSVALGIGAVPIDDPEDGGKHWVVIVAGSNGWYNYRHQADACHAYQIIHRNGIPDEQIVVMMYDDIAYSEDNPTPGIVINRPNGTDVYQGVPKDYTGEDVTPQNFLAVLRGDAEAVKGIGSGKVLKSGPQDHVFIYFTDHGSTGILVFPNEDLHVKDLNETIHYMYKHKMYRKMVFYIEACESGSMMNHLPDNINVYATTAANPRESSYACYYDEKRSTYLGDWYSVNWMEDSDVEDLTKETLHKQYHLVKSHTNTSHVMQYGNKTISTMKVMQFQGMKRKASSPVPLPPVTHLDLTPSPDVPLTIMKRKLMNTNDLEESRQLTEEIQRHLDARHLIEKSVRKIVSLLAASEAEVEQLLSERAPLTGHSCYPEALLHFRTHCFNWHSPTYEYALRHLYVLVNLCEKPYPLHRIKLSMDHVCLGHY

[2] = target: T2, Legumain (Homo sapiens) (UniProt Q99538); assay: Inhibition of legumain in human MCF7 cells using Z-Ala-Ala-Asn-MCA substrate at 30 uM incubated for 24 hrs by microplate reader analysis; format: cell-based
T2 sequence (whole entry): T1 sequence (Q99538 whole entry)
How it was run: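 MCF7 cells incubated with compound at 37 °C for 24 h. Media then removed, cells washed with assay buffer and lysed. Intracellular legumain activity read in the lysate with fluorogenic substrate. Run in triplicate.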

[3] = Cytotoxicity against human PC3 cells assessed as cell viability at 30 uM incubated for 96 hrs by MTT assay; format: functional; conditions: PC-3, 96 h, read-out: Activity
How it was run: (§1)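 MTT viability read-out after 96 h exposure. Compared with DMSO vehicle control. n = 6.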

[4] = target: Caspase-8 (Homo sapiens, UniProt Q14790); assay: Inhibition of recombinant caspase 8 (unknown origin) using IETD-AFC fluorogenic substrate
[5] = target: T2, Legumain (Homo sapiens); assay: Inhibition of legumain in human MCF7 cells using Z-Ala-Ala-Asn-MCA substrate at 30 uM incubated for 48 hrs by microplate reader analysis; format: cell-based
[6] = Antimetastatic activity in human PC3 cells assessed as inhibition of colony formation efficiency at 2.5 uM after 2 weeks by soft agar anchorage-independent growth assay; format: functional; conditions: PC-3, 336 h
How it was run: (§2)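 Soft agar anchorage-independent colony formation in MCF7 and PC3 cells over 2 weeks. Compound and media refreshed every 4 days. Colonies quantified relative to DMSO vehicle-treated cells. n = 5.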

[7] = target: T3, Ubiquitin carboxyl-terminal hydrolase 17 (Homo sapiens, UniProt Q6R6M4); assay: Inhibition of USP17 in human HEK293T cells using fluorogenic substrate ub-rhodamine110 preincubated for 30 mins followed by substrate addition measured every 4 mins for 1 hr by microplate reader analysis; format: cell-based, HEK-293T
T3 sequence (Q6R6M4 whole entry): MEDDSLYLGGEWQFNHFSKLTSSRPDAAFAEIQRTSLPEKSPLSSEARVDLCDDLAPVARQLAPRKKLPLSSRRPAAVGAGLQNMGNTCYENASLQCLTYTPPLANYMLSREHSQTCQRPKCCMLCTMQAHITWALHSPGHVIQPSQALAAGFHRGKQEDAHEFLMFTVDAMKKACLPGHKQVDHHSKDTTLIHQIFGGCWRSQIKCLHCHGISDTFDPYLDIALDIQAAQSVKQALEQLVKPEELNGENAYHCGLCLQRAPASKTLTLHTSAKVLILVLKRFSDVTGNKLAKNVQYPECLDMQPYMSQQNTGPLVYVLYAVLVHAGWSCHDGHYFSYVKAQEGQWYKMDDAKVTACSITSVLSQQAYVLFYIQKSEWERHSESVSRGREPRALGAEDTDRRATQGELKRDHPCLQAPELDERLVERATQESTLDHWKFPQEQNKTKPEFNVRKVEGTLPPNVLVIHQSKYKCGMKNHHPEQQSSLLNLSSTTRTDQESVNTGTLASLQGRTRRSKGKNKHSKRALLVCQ

[8] = test system: T47D; assay: Cytotoxicity against human T47D cells assessed as cell viability at 30 uM incubated for 96 hrs by MTT assay; format: functional; conditions: read-out: Activity; how it was run: as §1
[9] = Cytotoxicity against human DU145 cells assessed as cell viability at 30 uM incubated for 96 hrs by MTT assay; format: functional; conditions: DU-145, 96 h, read-out: Activity; how it was run: as §1
[10] = target: Cathepsin S (Homo sapiens, UniProt P25774); assay: Inhibition of recombinant cathepsin S (unknown origin) using ZVVR-AMC fluorogenic substrate
[11] = test system: MCF7; assay: Antimetastatic activity in human MCF7 cells assessed as inhibition of colony formation efficiency at 5 uM after 2 weeks by soft agar anchorage-independent growth assay; format: functional; conditions: MCF7, 336 h; how it was run: as §2
[12] = target: Cathepsin B (Homo sapiens, UniProt P07858); assay: Inhibition of recombinant cathepsin B (unknown origin) using Z-Leu-Arg-AMC fluorogenic substrate
[13] = target: T4, Caspase-3 (Homo sapiens, UniProt P42574); assay: Inhibition of recombinant caspase 3 (unknown origin) using DEVD-AFC fluorogenic substrate
T4 sequence (P42574 whole entry): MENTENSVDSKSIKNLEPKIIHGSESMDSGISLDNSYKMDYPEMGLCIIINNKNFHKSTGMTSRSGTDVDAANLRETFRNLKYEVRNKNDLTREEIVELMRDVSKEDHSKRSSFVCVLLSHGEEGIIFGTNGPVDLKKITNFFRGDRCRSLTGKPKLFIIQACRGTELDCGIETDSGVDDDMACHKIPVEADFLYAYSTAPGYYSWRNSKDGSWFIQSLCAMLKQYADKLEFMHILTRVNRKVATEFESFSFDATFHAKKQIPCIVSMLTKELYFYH

[14] = test system: MCF7; assay: Cytotoxicity against human MCF7 cells assessed as cell death at 30 uM incubated for 96 hrs by MTT assay; format: functional; conditions: MCF7, 96 h
How it was run: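 MCF7 breast cancer cells were exposed to compound for 96 h, with DMSO vehicle as the control. Viability was read by MTT assay, n = 6.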

[15] = Cytotoxicity against human MCF10A cells assessed as cell death at 150 uM incubated for 96 hrs by MTT assay; format: functional; conditions: MCF-10A

Caspase-8, sequence (Q14790 217-374 limits assumed): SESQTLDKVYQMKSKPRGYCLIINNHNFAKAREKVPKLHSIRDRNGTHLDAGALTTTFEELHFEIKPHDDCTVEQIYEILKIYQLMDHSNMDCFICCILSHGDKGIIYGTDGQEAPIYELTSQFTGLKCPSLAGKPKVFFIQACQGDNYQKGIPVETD
Caspase-8, sequence (Q14790 385-479 limits assumed): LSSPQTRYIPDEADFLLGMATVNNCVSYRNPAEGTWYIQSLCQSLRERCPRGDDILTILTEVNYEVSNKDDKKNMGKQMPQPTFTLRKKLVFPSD
Cathepsin S, sequence (P25774 whole entry): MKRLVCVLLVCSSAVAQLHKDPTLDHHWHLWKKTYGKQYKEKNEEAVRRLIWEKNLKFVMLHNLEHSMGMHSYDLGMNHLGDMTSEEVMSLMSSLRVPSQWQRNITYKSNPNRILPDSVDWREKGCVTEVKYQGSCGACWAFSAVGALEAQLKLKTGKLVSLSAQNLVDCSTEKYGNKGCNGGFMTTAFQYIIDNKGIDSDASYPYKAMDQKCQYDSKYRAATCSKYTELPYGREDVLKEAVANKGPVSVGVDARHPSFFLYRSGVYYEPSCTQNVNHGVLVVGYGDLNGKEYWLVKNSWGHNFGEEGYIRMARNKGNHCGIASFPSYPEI

SMILES | IC50 [1] | inhibition [2] | further results
N#C[C@H](CC(N)=O)NC(=O)[C@@H]1CCCN1S(=O)(=O)c1ccc(-c2ccc(C(F)(F)F)cc2)cc1 | 121 nM | 52% | –
CC(C)(C)c1ccc(-c2ccc(S(=O)(=O)N3CCC[C@H]3C(=O)N[C@H](C#N)CC(N)=O)cc2)cc1 | 71 nM | 90% | viability at 30 µM [3]: > 50%; IC50 [4]: > 50000 nM; inhibition [5]: Active; inhibition at 2.5 µM [6]: 50%; IC50 [7]: > 50000 nM; viability at 30 µM [8]: > 50%; viability at 30 µM [9]: > 50%; IC50 [10]: > 50000 nM; inhibition at 5 µM [11]: 50%; IC50 [12]: > 50000 nM; IC50 [13]: > 50000 nM; mortality at 30 µM [14]: 81%; mortality at 150 µM [15]: 0%
N#C[C@H](CC(N)=O)NC(=O)[C@@H]1CCCN1S(=O)(=O)c1ccc(Cl)cc1Cl | 593 nM | 0% | –
N#C[C@H](CC(N)=O)NC(=O)[C@@H]1CCCN1S(=O)(=O)c1ccc(Cl)cc1 | 73 nM | 0% | –
N#C[C@H](CC(N)=O)NC(=O)[C@@H]1CCCN1S(=O)(=O)c1ccc(Br)cc1 | 282 nM | 0% | –
Cc1ccc(-c2ccc(S(=O)(=O)N3CCC[C@H]3C(=O)N[C@H](C#N)CC(N)=O)cc2)cc1 | 32 nM | 0% | –
N#C[C@H](CC(N)=O)NC(=O)[C@@H]1CCCN1S(=O)(=O)c1ccc(C(F)(F)F)cc1 | 332 nM | 0% | –
N#Cc1ccc(-c2ccc(S(=O)(=O)N3CCC[C@H]3C(=O)N[C@H](C#N)CC(N)=O)cc2)cc1 | 33 nM | 0% | –
N#C[C@H](CC(N)=O)NC(=O)[C@@H]1CCCN1S(=O)(=O)c1ccc(-c2ccccc2)cc1 | 12 nM | 47% | IC50 [4]: > 50000 nM; IC50 [7]: > 50000 nM; IC50 [10]: > 50000 nM; IC50 [12]: > 50000 nM; IC50 [13]: > 50000 nM; mortality at 30 µM [14]: 45%; mortality at 150 µM [15]: 0%
N#C[C@H](CC(N)=O)NC(=O)[C@@H]1CCCN1S(=O)(=O)c1ccc(-c2ccc(Cl)cc2)cc1 | 45 nM | 64% | –
N#C[C@H](CC(N)=O)NC(=O)[C@@H]1CCCN1S(=O)(=O)c1ccc(-c2cccc(F)c2)cc1 | 47 nM | 42% | –
COc1ccc(S(=O)(=O)N2CCC[C@H]2C(=O)N[C@H](C#N)CC(N)=O)cc1 | > 10000 nM | – | –
CC(C)c1ccc(-c2ccc(S(=O)(=O)N3CCC[C@H]3C(=O)N[C@H](C#N)CC(N)=O)cc2)cc1 | 5 nM | 75% | –
CC(C)Oc1ccc(-c2ccc(S(=O)(=O)N3CCC[C@H]3C(=O)N[C@H](C#N)CC(N)=O)cc2)cc1 | 969 nM | 49% | –
N#C[C@H](CC(N)=O)NC(=O)[C@@H]1CCCN1S(=O)(=O)c1ccc(-c2ccc3c(c2)OCO3)cc1 | 49 nM | 49% | –
N#C[C@H](CC(N)=O)NC(=O)[C@@H]1CCCN1S(=O)(=O)c1ccc(F)cc1 | 269 nM | 0% | –
CCc1ccc(-c2ccc(S(=O)(=O)N3CCC[C@H]3C(=O)N[C@H](C#N)CC(N)=O)cc2)cc1 | 71 nM | 42% | –
COc1ccc(-c2ccc(S(=O)(=O)N3CCC[C@H]3C(=O)N[C@H](C#N)CC(N)=O)cc2)cc1 | 6 nM | 90% | IC50 [4]: > 50000 nM; IC50 [7]: > 50000 nM; IC50 [10]: > 50000 nM; IC50 [12]: > 50000 nM; IC50 [13]: > 50000 nM; mortality at 30 µM [14]: 58%; mortality at 150 µM [15]: 0%
N#C[C@H](CC(N)=O)NC(=O)[C@@H]1CCCN1S(=O)(=O)c1ccc(-c2ccc(F)cc2)cc1 | 33 nM | 40% | –
N#C[C@H](CC(N)=O)NC(=O)[C@@H]1CCCN1S(=O)(=O)c1ccc(-c2ccccc2Cl)cc1 | 35 nM | 29% | –
CCOc1ccc(-c2ccc(S(=O)(=O)N3CCC[C@H]3C(=O)N[C@H](C#N)CC(N)=O)cc2)cc1 | 73 nM | 90% | –
